# Screens: PubChem BioAssay, several laboratories
# The full list was thinned out, with hits kept by preference.
# Diaph act CS – compounds boosting diaphorase resazurin reduction – biochemical, uHTS, resorufin fluorescence, counter-screen for diaphorase-coupled primary assays, primary screen. activation factor at 20 µM. hit rate 0.005% among 190,000. Diaphorase/resazurin coupled assay, 16 min; hits give high values; 1 = vehicle wells, 0 = NADH-free wells;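 active means diaphorase activity raised at least twofold by the compound at 20 µM; inactive means activation factor below 2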
#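 Material: purified diaphorase enzyme from Clostridium kluyveri; Also added: 0.114 mM NADH and 0.1 mM resazurin, final amounts; Doses: single compound dose of 20 µM, 1% DMSO final; Times: 16 min enzyme reaction, ambient temperature; Detection: resorufin fluorescence, excitation 544 nm, emission 590 nm; Measure: increased resorufin signal from activators or reducing compounds.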
# Redox H2O2 prof – compounds producing H2O2 with reducing agent – biochemical, NIH compound library profiling, artefact control for MLSCN library redox annotation, primary screen. activation, % at 10 µM. AID 878, 2007. DTT-dependent redox cycling H2O2, phenol red/HRP absorbance; 100% = 100 µM peroxide control, 0% = buffer. hit rate 0.03% among 200,000;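 active means activation of at least 50% relative to the plate's high and low controls in the primary single-dose screen; inactive means activation below 50%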;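 further: compound incubated with DTT at 0.8 mM final as the reducing agent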
# G6PDH counter – L. mesenteroides G6PDH inhibitors, counter-screen for G6PDH-coupled screening assays, biochemical, Leuconostoc mesenteroides enzyme; inhibition, % at 5 µM; Purified L. mesenteroides G6PDH, diaphorase/resazurin coupled fluorescence, 45 min; glucose-6-phosphate dehydrogenase [Leuconostoc mesenteroides]; hit rate 0.12% among 200,000; AID 1020, 2008
# Lmaj promast – Leishmania major promastigote growth inhibition, primary screen; Leishmania major promastigotes, resazurin fluorescence viability; inhibition, % at 10 µM; hit rate 9% among 200,000; AID 1063, 2008;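 further: promastigotes grown with compound for 44 hours at 28 °C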
# PfGluPho inh – PfG6PD enzyme inhibitors, primary screen, biochemical, fluorescence intensity, uHTS; hit rate 0.78% among 350,000; glucose-6-phosphate dehydrogenase-6-phosphogluconolactonase (Plasmodium falciparum 3D7); inhibition, % at 20 µM; PfGluPho enzyme, NADPH resazurin-diaphorase fluorescence;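 active means inhibition reaching at least a set limit at 20 µM in the primary screen, cut at about 59% in these data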;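 further: 0% = DMSO wells with substrate and 100% = DMSO wells lacking glucose-6-phosphate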
# Diaphorase inh – diaphorase inhibitors and chemical oxidizers, primary screen, counter-screen for diaphorase-coupled primary assays, biochemical, uHTS, resorufin fluorescence. diaphorase resazurin-to-resorufin fluorescence, NADH, 16 min; bacterial (C. kluyveri) enzyme, not human. inhibition, % at 20 µM. hit rate 0.69% among 190,000;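 active means primary screen inhibition at 20 µM above a set limit, cut at about 50% in these data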;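 further: plate controls were DMSO with full reaction for no effect and wells lacking NADH for full effect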
#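 material = Clostridium kluyveri diaphorase enzyme | amount = 0.14 U/mL diaphorase, enzyme working solution | schedule = incubation 16 min, room temperature | detection = fluorescence of resorufin formed from resazurin, Ex 544/Em 590 nm | benchmarks = positive control minus NADH, DMSO neutral control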
# * = called active by the depositor; . = no result shown. Unless noted, no stated cut-off is given here; in the data, active means inhibition above about 50%; inactive means the rest.
SMILES,Diaph act CS,Redox H2O2 prof,G6PDH counter,Lmaj promast,PfGluPho inh,Diaphorase inh
Cc1ccc(Oc2ccccc2NC(=O)C2=COCCO2)cc1,.,.,.,.,-5,.
CCOC(=O)c1cc2c(=O)n3ccccc3nc2n(Cc2ccco2)c1=NC(=O)c1ccc(OC)cc1,0.7,-1,8,47,8,35
O=C(Nc1ccc2c(c1)OCO2)N1CCN(c2ccccc2Cl)CC1,1,0,6,80*,28,2
COc1cc(CNC2CCCCCC2)cc(OC)c1O,0.9,1,39,-2,12,6
COc1cc(NC(=O)Nc2cccc(Cl)c2)c(OC)cc1NC(=O)CN1CCCCC1,0.7,-3,-57,51*,34,30
O=C(NN=C1CCCCC1)c1ccccc1OCc1ccc(F)cc1,0.8,0,16,-4,-7,20
O=C(CC(SCc1ccco1)c1ccc(O)cc1)c1cccs1 (stereo not drawn),0.9,0,5,29,-3,10
COc1ccc(C2=Nn3c(nnc3-c3ccc(OC)cc3)SC2)cc1,0.9,2,-2,61*,0,5
COc1ccc(Cn2nc(C)n(N(C)c3ncc(C(F)(F)F)cc3Cl)c2=O)cc1,1,0,-6,99*,1,-2
CCOc1ccc2nc(NC3=NC(C)(C)C=C(C)N3)nc(C)c2c1,1.1,0,3,98*,11,-10
CCOC(=O)c1sc2nc(NC(=O)C(C)(C)C)sc2c1C,0.7,-1,-2,65*,5,31
COc1cccc(-c2csc(N3CCN(C(=S)Nc4ccccc4)CC3)n2)c1,0.9,2,2,-4,-10,13
CSc1cccc(NC(=O)C2CCN(S(C)(=O)=O)CC2)c1,1,1,29,-2,-9,4
O=C(/C=C/c1ccc(Cl)c([N+](=O)[O-])c1)Nc1ccc(N2CCCC2)cc1,0.9,0,-3,67*,4,7
O=C1/C(=C/c2ccco2)SC(=S)N1C1CCS(=O)(=O)C1 (stereo not drawn),0.4,-1,13,93*,7,61*
COc1ccc(OC)c(NC(=O)CC2SC(=Nc3ccc(F)cc3)N(CCC3=CCCCC3)C2=O)c1 (stereo not drawn),0.8,0,-5,55*,25,21
Cc1cc2nc(N)sc2cc1[N+](=O)[O-],0.9,1,6,5,1,10
Oc1c(C(c2cccs2)N2CCN(c3ccccc3)CC2)ccc2cccnc12 (stereo not drawn),0.6,0,10,84*,.,38
O=S(=O)(c1ccc(NC(=S)N/N=C/c2ccc(Oc3ccccc3)cc2)cc1)N1CCOCC1,1,0,-1,-10,-3,-5
Nc1ccc(N2CCCCC2)c2nonc12,0.7,-1,54*,-3,52,30
CN(c1ccc(C(=O)N/N=C/c2cccc([N+](=O)[O-])c2)cc1)S(=O)(=O)c1ccccc1,.,.,.,.,5,.
CN1CCN(NC(=O)c2cccc(Br)c2)CC1,0.9,0,2,1,-18,9
COc1cc(CNCc2cccnc2)ccc1OCC(=O)NC(C)(C)C,1,-1,11,92*,8,4
CCCCCC(=O)N1C[C@@H](O)[C@H](n2cc(COC(=O)c3ccccc3)nn2)C[C@@H]1c1ccc(OC)cc1,.,.,.,.,14,.
Cc1nn(-c2ccc([N+](=O)[O-])cc2)c2c1C(c1ccc(OC(F)F)cc1)N1C(=N2)C(=O)Nc2ccccc21 (stereo not drawn),1,-1,1,68*,-8,4
SMILES,Diaph act CS,Redox H2O2 prof,G6PDH counter,Lmaj promast,PfGluPho inh,Diaphorase inh
CC(=O)c1ccc(N2CCN(C(=O)c3ccc(Cn4c(=S)[nH]c5ccc(N6CCOCC6)cc5c4=O)cc3)CC2)cc1,1,0,-5,98*,18,4
CCCC(=O)NC(Nc1ccccc1F)C(Cl)(Cl)Cl (stereo not drawn),1,-5,1,10,.,1
Fc1ccccc1Oc1nc(-c2ccncc2)nc2ccccc12,.,.,.,.,5,.
Cn1c(CCC(=O)O)nc2cc(S(=O)(=O)N3CCCCC3)ccc21,.,.,.,.,41,.
O=C(Nc1ccnn1C1CCN(C2CCCC2)CC1)c1ccccc1,.,.,.,.,8,.
COc1ccccc1NS(=O)(=O)c1cccc(NC(=O)c2nc3nc(C)cc(C)n3n2)c1,0.9,0,-2,72*,1,12
CC(=O)OCCCNc1cc(Sc2ccc(Cl)cc2)c2nonc2c1[N+](=O)[O-],0.5,1,-6,3,14,49
CCCN(CC1CC1)C(=O)COC(=O)c1[nH]c(C)c(C(=O)OCC)c1C,1,0,12,80*,2,1
COc1cccc(/C=C2/CN(C)CC3=C2OC(N)=C(C#N)C3c2cccc(OC)c2)c1 (stereo not drawn),0.9,1,5,53*,7,14
O=C1CC(N2CCN(Cc3ccc(Cl)cc3)CC2)C(=O)N1CCc1ccccc1 (stereo not drawn),.,.,.,.,-3,.
CCn1nc(C(=O)OC(C(=O)c2c[nH]c3ccccc23)c2ccccc2)c2ccccc2c1=O (stereo not drawn),0.8,2,-3,100*,-4,20
CCCOc1ccc(N2C(=O)CC(SC(=N)N3N=C(c4ccccc4)CC3c3ccccc3)C2=O)cc1 (stereo not drawn),0.9,0,4,98*,14,6
Cn1c(C(=O)c2ccccc2[N+](=O)[O-])nc2ccccc21,0.9,0,11,9,7,8
CCc1ccc(Nc2cnn(-c3nc4ccccc4s3)c(=O)c2Cl)cc1,0.8,0,15,65*,16,17
Cc1ccc(C(C)C)cc1OCCCCN1CCCC1,1,0,-1,99*,-12,-2
CC(=O)N1CCOc2ccc(S(=O)(=O)NCC3CCC(C(=O)Nc4ccc(C)cn4)CC3)cc21 (stereo not drawn),.,.,.,.,0,.
O=C(O)/C=C/c1ccc(Cn2ccnc2)cc1,.,.,.,.,-1,.
COc1ccccc1NS(=O)(=O)c1cccc(C(=O)N/N=C/c2c(C)nn(-c3ccccc3)c2N2CCCC2)c1,0.9,0,-9,96*,-2,13
CCOCCCNC(=O)c1ccccc1OC1CCN(S(C)(=O)=O)CC1,1,0,14,-3,-9,0
CC(OC(=O)c1ccc([N+](=O)[O-])s1)C(=O)NC1CCCCC1C (stereo not drawn),.,.,.,.,7,.
c1ccc(-c2noc(CC3CCCCC3)n2)nc1,0.8,-1,10,4,-6,15
CCCc1nnc(NC(=O)CCC(=O)N2CCN(S(=O)(=O)c3ccc(C)cc3)CC2)s1,.,.,.,.,-8,.
